In article PMC4493932 (MedChemComm, 2013):
Like-named read-outs stand apart in the source and are kept apart here. Marks after values point to notes of the source that are not given here.

Tests used:
[1] = molecular target: P2Y6R expressed on 1321N1 astrocytoma cells (Homo sapiens, UniProt Q15077); assay: Flow cytometry; format: cell-based; conditions: for Inhibition of fluorescent binding of 16 to 1321N1-P2Y6R cells: 30 min pre-incubation, then 16 for 2 min, FCM
Outline: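 1321N1 human astrocytoma cells stably expressing human P2Y6R were pre-incubated 30 min with known P2Y6R ligands. Cells were then exposed for 2 min to an Alexa Fluor 488-conjugated nucleotide agonist, and labeling was read by flow cytometry. Fluorescence was converted to MESF. Nonspecific binding was defined with 100 μM UDP, and autofluorescence came from receptor-expressing cells without probe.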

[2] = molecular target: P2Y6R-expressing 1321N1 astrocytoma cells (Homo sapiens, UniProt Q15077); assay: Fluorescence/confocal microscopy of P2Y6R-expressing 1321N1 astrocytoma cells; format: cell-based; conditions: for Inhibition of fluorescent labeling by 16 (micrographs): 500 nM, 30 min preincubation at 37 °C, 16 500 nM, 60 min
P2Y6R-expressing 1321N1 astrocytoma cells, sequence (Q15077 whole entry): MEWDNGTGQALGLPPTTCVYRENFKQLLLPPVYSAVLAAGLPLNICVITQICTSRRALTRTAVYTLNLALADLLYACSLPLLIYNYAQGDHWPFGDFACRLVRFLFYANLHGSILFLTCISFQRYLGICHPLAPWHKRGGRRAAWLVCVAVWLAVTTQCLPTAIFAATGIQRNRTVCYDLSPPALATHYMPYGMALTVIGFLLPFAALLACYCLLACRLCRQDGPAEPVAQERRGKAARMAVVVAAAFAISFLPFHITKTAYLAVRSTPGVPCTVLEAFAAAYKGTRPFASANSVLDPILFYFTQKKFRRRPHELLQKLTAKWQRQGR
Outline: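 Stably P2Y6R-expressing 1321N1 astrocytoma cells were exposed to an Alexa Fluor 488-conjugated nucleotide agonist (500 nM, 60 min, 37 °C), with or without a known P2Y6R agonist or a diisothiocyanate antagonist. Green fluorescence was imaged on a fluorescence microscope (excitation 495 nm, emission 519 nm).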

hP2Y4R = hP2Y4R (Homo sapiens, UniProt P51582); assay: PLC activation in 1321N1 cells stably expressing the hP2Y4R; format: cell-based; conditions: percent of maximal activation by full agonist at 10 μM
hP2Y4R, sequence (P51582 whole entry): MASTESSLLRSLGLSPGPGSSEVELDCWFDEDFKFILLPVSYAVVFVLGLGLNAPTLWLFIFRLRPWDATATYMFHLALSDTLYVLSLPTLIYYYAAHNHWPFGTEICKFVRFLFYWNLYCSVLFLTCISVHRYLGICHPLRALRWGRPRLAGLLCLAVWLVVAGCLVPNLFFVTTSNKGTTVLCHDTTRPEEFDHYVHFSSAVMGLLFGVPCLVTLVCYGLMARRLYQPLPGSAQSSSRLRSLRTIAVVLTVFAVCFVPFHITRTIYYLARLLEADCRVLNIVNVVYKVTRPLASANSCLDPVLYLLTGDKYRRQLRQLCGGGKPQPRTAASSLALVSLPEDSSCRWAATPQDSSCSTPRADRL
Outline: (§1)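 Agonist-induced phospholipase C activation in 1321N1 human astrocytoma cells stably expressing recombinant human P2Y6, P2Y2 or P2Y4 receptor. EC50 values are given as mean ± SEM. Efficacy is expressed as percent of the maximal activation by a full agonist at 10 μM. Subtype selectivity is taken as the ratio of EC50 values.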

hP2Y2R = hP2Y2R (Homo sapiens, UniProt P41231); assay: PLC activation in 1321N1 cells stably expressing the hP2Y2R; format: cell-based; conditions: for EC50: read-out: Potency, EC50, P2Y2, 1321N1 astrocytoma cells expressing recombinant hP2Y2, mean ± SEM, NE = no effect
hP2Y2R, sequence (P41231 whole entry): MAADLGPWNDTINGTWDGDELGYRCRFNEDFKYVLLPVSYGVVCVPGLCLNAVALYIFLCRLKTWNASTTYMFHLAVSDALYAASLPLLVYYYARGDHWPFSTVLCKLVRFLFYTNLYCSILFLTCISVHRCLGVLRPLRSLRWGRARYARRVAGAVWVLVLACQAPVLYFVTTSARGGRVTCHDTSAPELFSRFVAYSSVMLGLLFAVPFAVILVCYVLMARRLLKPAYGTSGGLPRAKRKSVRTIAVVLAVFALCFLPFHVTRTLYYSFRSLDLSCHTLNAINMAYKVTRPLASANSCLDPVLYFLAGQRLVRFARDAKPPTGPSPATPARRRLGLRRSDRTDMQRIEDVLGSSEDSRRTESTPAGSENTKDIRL
Outline: as §1

human (h) P2Y6R = human (h) P2Y6R (Homo sapiens, UniProt Q15077); assay: PLC activation in 1321N1 human astrocytoma cells stably expressing the hP2Y6R; format: cell-based
human (h) P2Y6R, sequence (Q15077 whole entry): as the sequence (Q15077 whole entry) above
Outline: as §1

P2Y6R = conditions: cited from earlier work; for EC50: read-out: P2Y6R agonist EC50
[3] = test system: 1321N1 astrocytoma cells not expressing a P2YR; assay: Fluorescence microscopy of 1321N1 astrocytoma cells not expressing a P2YR; format: cell-based, human; conditions: incubated with 16
Outline: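 Confocal microscopy of 1321N1 astrocytoma cells incubated with the fluorescent test compound at 2 μM (figure panels give 1 μM) for 60 min at 37 °C. Cell-associated fluorescence was compared with receptor-expressing cells and with cells without the probe.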

hP2Y1R = hP2Y1R (Homo sapiens, UniProt P47900); assay: Labeling of 1321N1 cells expressing the hP2Y1R; format: cell-based; conditions: data not shown
hP2Y1R, sequence (P47900 whole entry): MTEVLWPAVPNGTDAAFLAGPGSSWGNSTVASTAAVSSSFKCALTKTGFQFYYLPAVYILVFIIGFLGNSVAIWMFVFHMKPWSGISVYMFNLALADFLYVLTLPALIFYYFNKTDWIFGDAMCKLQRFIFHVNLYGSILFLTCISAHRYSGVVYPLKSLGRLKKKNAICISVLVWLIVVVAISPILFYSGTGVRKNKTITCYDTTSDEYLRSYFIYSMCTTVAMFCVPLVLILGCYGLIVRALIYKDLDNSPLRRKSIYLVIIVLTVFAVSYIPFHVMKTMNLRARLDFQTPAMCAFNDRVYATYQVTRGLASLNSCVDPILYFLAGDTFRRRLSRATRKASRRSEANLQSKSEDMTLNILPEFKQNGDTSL

hP2Y14R = molecular target: T1, hP2Y14R (Homo sapiens, UniProt Q15391); format: cell-based; conditions: concentrations up to 10 μM; C6 rat glioma cells
T1 sequence (Q15391 1-338): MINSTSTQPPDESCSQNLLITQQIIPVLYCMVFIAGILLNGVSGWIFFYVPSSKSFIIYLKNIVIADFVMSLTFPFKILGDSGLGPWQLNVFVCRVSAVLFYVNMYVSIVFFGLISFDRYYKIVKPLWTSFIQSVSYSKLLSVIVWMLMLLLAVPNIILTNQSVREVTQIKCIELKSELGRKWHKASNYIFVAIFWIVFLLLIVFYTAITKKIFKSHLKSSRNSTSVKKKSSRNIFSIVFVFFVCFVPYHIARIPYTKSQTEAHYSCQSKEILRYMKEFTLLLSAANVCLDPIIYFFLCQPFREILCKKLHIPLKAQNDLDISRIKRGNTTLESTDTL

[4] = test system: control 1321N1 astrocytoma cells; assay: FCM labeling of control 1321N1 astrocytoma cells; format: cell-based, human; conditions: 60 min incubation
Outline: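 Whole-cell flow cytometry labelling with the Alexa Fluor 488-tagged test compound, 400 nM. Autofluorescence came from cells without the probe. Nonspecific binding was taken in the presence of 100 μM UDP, and specific binding is total minus nonspecific. Fluorescence was converted to molecules of equivalent soluble fluorochrome (MESF). Histograms are from one of three independent experiments.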

P2Y6R expressed on 1321N1 astrocytoma cells, sequence (Q15077 whole entry): as the sequence (Q15077 whole entry) above

Q: Which “Inhibition of fluorescent binding of 16 to 1321N1-P2Y6R cells” value ([1]; 0.5 μM) does the source give for CO/N=c1/ccn([C@@H]2O[C@H](COP(=O)(O)OP(=O)(O)OP(=O)(O)OC[C@H]3O[C@@H](n4ccc(=O)[nH]c4=O)[C@H](O)[C@@H]3O)[C@@H](O)[C@H]2O)c(=O)[nH]1 [Compound 8, P^1-(Uridine 5′-)-P^4-(N^4-methoxycytidine 5′-) triphosphate] here?
A: Its value is “significant reduction of labeling”.

Q: And the “Inhibition of fluorescent labeling by 16 (micrographs)” value [2]?
A: The value was “inhibit fluorescent labeling”.

Q: Which results are given for S=C=Nc1cccc(NC(=S)NCCCCNC(=S)Nc2cccc(N=C=S)c2)c1 [MRS2578]?
A: Inhibition of fluorescent binding of 16 to 1321N1-P2Y6R cells ([1]; 1 μM): significant reduction of labeling; Inhibition of fluorescent labeling by 16 (micrographs) [2]: inhibit fluorescent labeling

Q: For C#CCCOP(=O)(O)OP(=O)(O)OP(=O)(O)OC[C@H]1O[C@@H](n2cc/c(=N/OCc3ccccc3)[nH]c2=O)[C@H](O)[C@@H]1O [Compound 22], which “% activation, P2Y4” value (hP2Y4R) is on record?
A: Its value is under 50% ^c.

Q: And the “% activation, P2Y2” value (hP2Y2R; percent of maximal activation by full agonist at 10 μM)?
A: Its value is under 50% ^c.

Q: Which “% activation, P2Y4” value (hP2Y4R) does the source give for C#CCCCOP(=O)(O)OP(=O)(O)OP(=O)(O)OC[C@H]1O[C@@H](n2cc/c(=N/OCc3ccccc3)[nH]c2=O)[C@H](O)[C@@H]1O [Compound 23] here?
A: The value was under 50% ^c.

Q: What about the “Potency, EC50, P2Y6” value (human (h) P2Y6R; 1321N1 astrocytoma cells expressing recombinant hP2Y6, mean ± SEM) of the same molecule?
A: The value was “nearly inactive”.

Q: What about the EC50 (hP2Y2R) of the same molecule?
A: Its EC50 is over 10000 nM.

Q: Which results are given for O=c1[nH]/c(=N\OCc2ccccc2)ccn1[C@@H]1O[C@H](COP(=O)(O)OP(=O)(O)O)[C@@H](O)[C@H]1O [Compound 6, N^4-benzyloxy-CDP]?
A: P2Y6R selectivity vs. P2Y2R (P2Y6R): 82 fold; P2Y6R selectivity vs. P2Y4R (P2Y6R): 44 fold

Q: Which “% activation, P2Y4” value (hP2Y4R) does the source give for “(N^4-(3-(AlexaFluor-NH-(CH2)6-triazole-(CH2)2-C≡C)-benzyloxy))-CDP [Compound 16]” here?
A: Its value is under 50% ^c.

Q: And the “Fluorescence of cells not expressing a P2YR” value [3]?
A: The value was “no increase in fluorescence”.

Q: What about the “Cell-associated fluorescence, localization” value ([2]; 2 μM, 60 min incubation at 37 °C, confocal microscopy) of the same molecule?
A: Its value is “receptor-dependent and mainly intracellular”.

Q: And the “Specific labeling of 1321N1 cells expressing the hP2Y1R” value (hP2Y1R)?
A: The value was “no specific labeling”.

Q: And the “Activation of the hP2Y14R” value (hP2Y14R)?
A: Its value is “did not activate”.

Q: And the “Specific labeling of control 1321N1 cells” value [4]?
A: The value was “no specific labeling”.

Q: What about the “Selectivity toward the P2Y6R in comparison to the P2Y2R” value (human (h) P2Y6R; ratio of EC50 values) of the same molecule?
A: Its value is 280 fold.

Q: And the “Selectivity toward the P2Y6R in comparison to the P2Y4R” value (human (h) P2Y6R; ratio of EC50 values)?
A: The value was over 1100 fold.

Q: What about the EC50 (human (h) P2Y6R; read-out: Potency, EC50, P2Y6, 1321N1 astrocytoma cells expressing recombinant hP2Y6, mean ± SEM) of the same molecule?
A: Its EC50 is 9 ± 1.9 nM.

Q: What about the “P2Y6R potency gain over immediate precursor 15” value (human (h) P2Y6R; vs 15 lacking the fluorophore) of the same molecule?
A: The value was 11 fold.

Q: And the EC50 (hP2Y2R)?
A: Its EC50 is 2500 ± 660 nM.

Q: For O=c1[nH]/c(=N\OCc2ccc(I)cc2)ccn1[C@@H]1O[C@H](COP(=O)(O)OP(=O)(O)O)[C@@H](O)[C@H]1O [Compound 13], which “% activation, P2Y4” value (hP2Y4R) is on record?
A: Its value is under 50% ^c.

Q: And the EC50 (hP2Y2R)?
A: The EC50 was over 10000 nM.

Q: Which “Selectivity toward the P2Y6R in comparison to the P2Y4R” value (human (h) P2Y6R; ratio of EC50 values) does the source give for O=c1[nH]/c(=N\OCc2cccc(Br)c2)ccn1[C@@H]1O[C@H](COP(=O)(O)OP(=O)(O)O)[C@@H](O)[C@H]1O [Compound 10] here?
A: The value was over 260 fold.

Q: With O=C(Cn1c(=O)ccn([C@@H]2O[C@H](COP(=O)(O)OP(=O)(O)O)[C@@H](O)[C@H]2O)c1=O)c1ccccc1 [Compound 2, 3-phenacyl-UDP] as the molecule, how does the EC50 (P2Y6R) read?
A: Its EC50 is 70 nM.

Q: With “N^4-(3-(Cy5-NH-(CH2)6-triazole-(CH2)2-C≡C)-benzyloxy)-CDP [Compound 17]” as the molecule, how does the “Blockade of cell labeling by 100 μM UDP” value ([1]; 100 nM to 1 μM) read?
A: Its value is “could not be blocked”.

Q: What about the “Dependence of 1321N1 cell labeling on P2Y6R expression” value ([1]; 100 nM to 1 μM) of the same molecule?
A: Its value is “independent of the expression of the P2Y6R”.

Q: Which “% activation, P2Y4” value (hP2Y4R) does the source give for CO/N=c1/ccn([C@@H]2O[C@H](COP(=O)(O)OP(=O)(O)OP(=O)(O)Oc3ccc4ccccc4c3)[C@@H](O)[C@H]2O)c(=O)[nH]1 [Compound 20] here?
A: The value was under 50% ^c.

Q: For O=c1ccn([C@@H]2O[C@H](COP(=O)(O)OP(=O)(O)O)[C@@H](O)[C@H]2O)c(=O)[nH]1 [Compound 1, Uridine 5′-diphosphate], which “Inhibition of fluorescent binding of 16 to 1321N1-P2Y6R cells” value ([1]; 10 μM) is on record?
A: The value was “significant reduction of labeling”.

Q: And the EC50 (P2Y6R; endogenous agonist)?
A: The EC50 was 300 nM.
